A word on the half-life: it is the time needed for the level to fall by half in the phase considered. High values mean slow loss, low ones fast loss. As usually defined, the IC50 is the concentration that inhibits the measured activity by half. High values mean a need for much substance, low ones inhibition by little substance.

The record followed here is ChEMBL document CHEMBL1141128, “Structure-activity relationship study on a simple cationic peptide motif for cellular delivery of antisense peptide nucleic acid” (J Med Chem, 2005).

Starred links: 1 amine or outer side, 2 acyl side, 3 side chain; linkers in the order of their positions; H or OH if unused. Non-standard residues stand in square brackets, D forms with d. Residues, ends and D or L forms follow the SMILES beside them. Lys(Me2) = CN(C)CCCC[C@H](N)C(=O)O; X1 = NCCCC(CC(=O)[*:2])N[*:1]; hLys = NCCCCC[C@H](N)C(=O)O; Nlys = NCCCCNCC(=O)O Bounds are passed on as bounds.

The test system of data set [1] is CD40 mRNA. Briefly: […] CD40 expression in BCL1 cells treated with 1 uM peptide nucleic acid (PNA)conjugate; n=3. The class given is functional, cell-based. The settings on record: Mus musculus. Put shortly: (§1)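 Mouse BCL1 cells in DMEM with 10% FBS, given conjugate at 1, 3 or 10 μM by free uptake (no transfection agent) for 3 days. Cells trypsinised and stained 1 h with FITC anti-CD40 (HM40-3) or isotype control, then surface CD40 read by flow cytometry. Results are % untreated control, mean ± SD, n = 3.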

Data set [2] concerns CD40 mRNA. Briefly: […] CD40 expression in BCL1 cells treated with 3 uM peptide nucleic acid (PNA)conjugate; n=3. The settings on record: Mus musculus. The class given is functional, cell-based. Put shortly:
as §1

For data set [3], the system named is BCL1. Briefly: Inhibitory concentration against BCL1 cell proliferation in WST-1 assay; Range 5-10. The class given is functional, Mus musculus. Put shortly: (§2)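 BCL1 cells, 2000 per well, grown in DMEM with 10% FBS at 37 °C and 5% CO2. Exposed to conjugate for 3 days, then viable cells read by WST-1 absorbance at 450 nm. Value is the concentration at which absorbance fell below 50% of untreated control; triplicates.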
For orientation: Tetrazolium assays rely on reduction of a dye to a coloured formazan, in cell work by metabolically active cells.

Data set [4] is described as follows: Half-life of the conjugate when treated with 25% murine serum for enzymatic stability. Type of data set: ADME. The conditions noted are these: mouse. Put shortly:
(§3)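 Conjugates at 20 μM in 10% FBS RPMI 1640 medium or 25% mouse serum (Hepes-stabilised, diluted in PBS, pH 7.1–7.4), incubated at 37 °C. Sampled to 168 h (FBS) or 48 h (serum); proteins precipitated with 10% DCA, PNA 6mer internal standard added. Analysed by C3 RP-HPLC at 60 °C; t1/2 from normalised full-length peak area versus time.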

Data set [5] is described as follows: Half-life of the conjugate when treated with 10% foetal bovine serum for enzymatic stability. The class given is ADME, Bos taurus. The conditions noted are these: cattle. Put shortly:
as §3

The subject of data set [6] is CD40 mRNA. Nature of the data set: […] CD40 expression in BCL1 cells treated with 10 uM peptide nucleic acid (PNA)conjugate; n=3. The class given is functional, cell-based. The conditions noted are these: Mus musculus. The gist of the method: as §1
Data set [7] can be described thus: Half-life of the conjugate when treated with 25% murine serum for enzymatic stability; Range 2-3 h. The settings on record: mouse. The class given is ADME. Put shortly: as §3
Data set [8] deals with BCL1. Nature of the data set: Inhibitory concentration against BCL1 cell proliferation in WST-1 assay; Range 10-20. The class given is functional, Mus musculus. Put shortly: as §2
A short description of data set [9]: Half-life of the conjugate when treated with 25% murine serum for enzymatic stability; No data available. The class given is ADME. The settings on record: mouse. Put shortly:
as §3

The subject of data set [10] is BCL1. Briefly: Inhibitory concentration against BCL1 cell proliferation in WST-1 assay. The class given is functional, Mus musculus. The gist of the method:
as §2

Regarding `NCCCC[C@@H](C=O)NC(=O)CC(CCCN)NC(=O)CC(CCCN)NC(=O)CC(CCCN)NC(=O)CC(CCCN)NC(=O)CC(CCCN)NC(=O)CC(CCCN)NC(=O)CC(CCCN)NC(=O)CC(N)CCCN` (stereo partly drawn), the results for the UTC with CD40 mRNA [1], with CD40 mRNA [2] and in the data set with CD40 mRNA [6] were 94%, 81% and 66%, respectively. Also, the Cell viability with BCL1 [3] came to 10 µM. Also, the half-life was > 48 h in data set [4] and > 168 h in data set [5].

For the compound `NCCCC[C@@H](C=O)NC(=O)[C@H](CCCCN)NC(=O)[C@H](CCCCN)NC(=O)[C@H](CCCN=C(N)N)NC(=O)[C@H](CCCCN)NC(=O)[C@H](CCCCN)NC(=O)[C@H](CCCN=C(N)N)NC(=O)[C@H](CCCCN)NC(=O)[C@@H](N)CCCCN` (H-KKRKKRKKK-aldehyde), the UTC was 90% with CD40 mRNA [1], 76% in the data set with CD40 mRNA [2] and 43% in the data set with CD40 mRNA [6]. Also, the half-life in [7] was 3 h; in data set [5], 90 h. Moreover, in the data set on BCL1 [8], the IC50 was 20 µM.

Take `NCCCC[C@@H](C=O)NC(=O)[C@H](CCCCN)NC(=O)[C@H](CCCCN)NC(=O)CC(CCCN)NC(=O)[C@H](CCCCN)NC(=O)[C@H](CCCCN)NC(=O)CC(CCCN)NC(=O)[C@H](CCCCN)NC(=O)[C@@H](N)CCCCN` (stereo partly drawn) (H-KK[X1]KK[X1]KKK-aldehyde): the UTC was 98% with CD40 mRNA [1], 82% in the data set with CD40 mRNA [2] and 61% with CD40 mRNA [6]. Further, the Cell viability in the data set with BCL1 [3] came to 10 µM. For the same compound, the T1/2 result in [9] was “No data available”. Further, in [5], the half-life was > 168 h.

In the case of `CN(C)CCCC[C@H](NC(=O)[C@H](CCCCN)NC(=O)[C@H](CCCCN(C)C)NC(=O)[C@H](CCCCN)NC(=O)[C@H](CCCCN(C)C)NC(=O)[C@H](CCCCN)NC(=O)[C@H](CCCCN(C)C)NC(=O)[C@@H](N)CCCCN)C(=O)N[C@H](C=O)CCCCN` (H-K[Lys(Me2)]K[Lys(Me2)]K[Lys(Me2)]K[Lys(Me2)]K-aldehyde), in the data set on BCL1 [10], the “IC50 for cell proliferation” value was 20 µM. Besides, the UTC in the data set with CD40 mRNA [1] came out at 96%; in the data set on CD40 mRNA [2], 89%; in the data set with CD40 mRNA [6], 53%. Also, the T1/2 entry in data set [9] is recorded as “No data available”. In addition, the half-life in [5] was > 168 h.

For `NCCCC[C@H](NC(=O)CN(CCCCN)C(=O)[C@H](CCCCN)NC(=O)CN(CCCCN)C(=O)[C@H](CCCCN)NC(=O)CN(CCCCN)C(=O)[C@H](CCCCN)NC(=O)CN(CCCCN)C(=O)[C@@H](N)CCCCN)C(=O)O` (H-K[Nlys]K[Nlys]K[Nlys]K[Nlys]K-OH), the UTC was 111% in the data set with CD40 mRNA [1], 96% with CD40 mRNA [2] and 70% with CD40 mRNA [6]. For the same compound, the T1/2 entry in [9] is recorded as “No data available”. In the data set with BCL1 [8], this compound yielded a concentration for half-maximal inhibition (IC50) of 20 µM. Moreover, the half-life in data set [5] was > 168 h.

Take `NCCCCC[C@H](NC(=O)[C@H](CCCCN)NC(=O)[C@H](CCCCCN)NC(=O)[C@H](CCCCN)NC(=O)[C@H](CCCCCN)NC(=O)[C@H](CCCCN)NC(=O)[C@H](CCCCCN)NC(=O)[C@@H](N)CCCCN)C(=O)N[C@H](C=O)CCCCN` (H-K[hLys]K[hLys]K[hLys]K[hLys]K-aldehyde): the “IC50 for cell proliferation” value in the data set on BCL1 [10] was >20 µM. The UTC came out at 81% with CD40 mRNA [1], 61% in the data set with CD40 mRNA [2] and 32% with CD40 mRNA [6]. Moreover, in data set [9], the T1/2 result was “No data available”. Also, the half-life in [5] was > 168 h.

Consider `N=C(N)NCCC[C@H](NC(=O)[C@H](CCCNC(=N)N)NC(=O)[C@H](CCCNC(=N)N)NC(=O)[C@H](CCCNC(=N)N)NC(=O)[C@H](CCCNC(=N)N)NC(=O)[C@H](CCCNC(=N)N)NC(=O)[C@H](CCCNC(=N)N)NC(=O)[C@@H](N)CCCNC(=N)N)C(=O)N[C@H](C=O)CCCCN` (H-RRRRRRRRK-aldehyde), for which the “IC50 for cell proliferation” value in the data set with BCL1 [10] was >20 µM. Moreover, the results for the UTC with CD40 mRNA [1], in the data set on CD40 mRNA [2] and with CD40 mRNA [6] were 102%, 81% and 60%, respectively. Besides, the results for the half-life in data set [7] and in data set [5] were 3 h and 20 h, respectively.

With `CN(C)CCCC[C@H](NC(=O)[C@H](CCCCN(C)C)NC(=O)[C@H](CCCCN)NC(=O)[C@H](CCCCN(C)C)NC(=O)[C@H](CCCCN(C)C)NC(=O)[C@H](CCCCN)NC(=O)[C@H](CCCCN(C)C)NC(=O)[C@@H](N)CCCCN(C)C)C(=O)N[C@H](C=O)CCCCN` (H-[Lys(Me2)][Lys(Me2)]K[Lys(Me2)][Lys(Me2)]K[Lys(Me2)][Lys(Me2)]K-aldehyde), the “IC50 for cell proliferation” value in the data set on BCL1 [10] was >20 µM. For the same compound, the results for the UTC in the data set with CD40 mRNA [1], with CD40 mRNA [2] and in the data set with CD40 mRNA [6] were 91%, 89% and 63%, respectively. The T1/2 result in data set [9] is listed as “No data available”. For the same compound, in data set [5], the half-life was > 168 h.
